From ChEMBL document CHEMBL1122007, “A comparison of the inhibition of growth of methotrexate-resistant and -sensitive leukemia cells in culture by triazines. Evidence for a new mechanism of cell resistance to methotrexate” (1982)

tested on: L5178Y; assay: Compound was tested in vitro for concentration required to decrease 50% growth rate of murine leukemia L5178Y/R cell culture; format: functional, Mus musculus
Summary of the method: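 Seeded at 4.0-6.0 × 10^4 cells/mL in duplicate. Drug added 1:10, at least eight concentrations, for 48 h of continuous exposure under 5% CO2. Cells counted by Coulter counter. ID50 is the concentration that halves the growth rate (doubles the generation time), read from the dose-response curve.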

Which “Log 1/C” value does the source give for CCCCCCCCCOc1cccc(N2C(N)=NC(N)=NC2(C)C)c1 here?
Its value is 6.57.

With CC(C)c1cccc(OCc2cccc(N3C(N)=NC(N)=NC3(C)C)c2)c1 as the compound, how does the “Log 1/C” value read?
The value was 5.87.

For CC1(C)N=C(N)N=C(N)N1c1cccc(CNc2cc(C(N)=O)cc(C(N)=O)c2)c1, which “Log 1/C” value is on record?
Its value is 3.79.

Cc1cccc(OCc2cccc(N3C(N)=NC(N)=NC3(C)C)c2)c1 was tested. Which “Log 1/C” value did it give?
The value was 5.59.

For CC1(C)N=C(N)N=C(N)N1c1cccc(COc2cccc(NC(N)=O)c2)c1, which “Log 1/C” value is on record?
Its value is 4.74.

Which “Log 1/C” value does the source give for CC1(C)N=C(N)N=C(N)N1c1cccc(OCCOc2cccc(C(F)(F)F)c2)c1 here?
The value was 5.85.

With CC(=O)Nc1cccc(OCc2cccc(N3C(N)=NC(N)=NC3(C)C)c2)c1 as the compound, how does the “Log 1/C” value read?
The value was 4.95.

CC1(C)N=C(N)N=C(N)N1c1cccc([N+](=O)[O-])c1 was tested. Which “Log 1/C” value did it give?
The value was 5.03.

CC1(C)N=C(N)N=C(N)N1c1cccc(CSc2ccccc2)c1 was tested. Which “Log 1/C” value did it give?
Its value is 6.2.

How did the “Log 1/C” value turn out when CC1(C)N=C(N)N=C(N)N1c1cccc(C(O)c2ccccc2)c1 (configuration not stated) was run?
Its value is 4.17.

Which “Log 1/C” value does the source give for CC1(C)N=C(N)N=C(N)N1c1cccc(OCCOc2ccccc2)c1 here?
The value was 5.02.

For CC1(C)N=C(N)N=C(N)N1c1cccc(F)c1, which “Log 1/C” value is on record?
The value was 5.24.

With CC(C)(C)c1cccc(N2C(N)=NC(N)=NC2(C)C)c1 as the compound, how does the “Log 1/C” value read?
Its value is 6.03.

With CC1(C)N=C(N)N=C(N)N1c1cccc(Br)c1 as the compound, how does the “Log 1/C” value read?
The value was 5.9.

For CC1(C)N=C(N)N=C(N)N1c1cccc(I)c1, which “Log 1/C” value is on record?
Its value is 5.91.

For CC1(C)N=C(N)N=C(N)N1c1cccc(OCc2ccc(Cl)c(Cl)c2)c1, which “Log 1/C” value is on record?
Its value is 5.8.

CCCCCCCCCCCOc1cccc(N2C(N)=NC(N)=NC2(C)C)c1 was tested. Which “Log 1/C” value did it give?
Its value is 6.38.

With CC1(C)N=C(N)N=C(N)N1c1cccc(COc2ccccc2)c1 as the compound, how does the “Log 1/C” value read?
The value was 5.67.

CCc1cccc(OCc2cccc(N3C(N)=NC(N)=NC3(C)C)c2)c1 was tested. Which “Log 1/C” value did it give?
Its value is 5.74.

With CC1(C)N=C(N)N=C(N)N1c1cccc(COc2cccc(C#N)c2)c1 as the compound, how does the “Log 1/C” value read?
The value was 5.25.

With CCCCCCCCCCCCOc1cccc(N2C(N)=NC(N)=NC2(C)C)c1 as the compound, how does the “Log 1/C” value read?
The value was 6.24.

For CCCCCCCCCCCCCOc1cccc(N2C(N)=NC(N)=NC2(C)C)c1, which “Log 1/C” value is on record?
Its value is 6.52.

For CCCCCCc1cccc(N2C(N)=NC(N)=NC2(C)C)c1, which “Log 1/C” value is on record?
Its value is 6.39.

With CC(C)(C)c1cccc(OCc2cccc(N3C(N)=NC(N)=NC3(C)C)c2)c1 as the compound, how does the “Log 1/C” value read?
Its value is 6.08.

CC1(C)N=C(N)N=C(N)N1c1cccc(COc2cccc(NC(=N)S)c2)c1 was tested. Which “Log 1/C” value did it give?
The value was 4.01.

Which “Log 1/C” value does the source give for CCCCCCCCCCCCCCOc1cccc(N2C(N)=NC(N)=NC2(C)C)c1 here?
Its value is 6.49.

With CC1(C)N=C(N)N=C(N)N1c1cccc(COc2cccc(Cl)c2)c1 as the compound, how does the “Log 1/C” value read?
The value was 5.93.

With COc1cccc(OCc2cccc(N3C(N)=NC(N)=NC3(C)C)c2)c1 as the compound, how does the “Log 1/C” value read?
The value was 5.36.

With CC1(C)N=C(N)N=C(N)N1c1cccc(COc2cccc(CO)c2)c1 as the compound, how does the “Log 1/C” value read?
The value was 4.77.

CN(C)C(=O)c1cccc(COc2ccc(N3C(N)=NC(N)=NC3(C)C)cc2Cl)c1 was tested. Which “Log 1/C” value did it give?
Its value is 5.4.

With CC1(C)N=C(N)N=C(N)N1c1cccc(OCCCCOc2cccc(C(F)(F)F)c2)c1 as the compound, how does the “Log 1/C” value read?
The value was 6.28.

Which “Log 1/C” value does the source give for CC(=O)c1cccc(N2C(N)=NC(N)=NC2(C)C)c1 here?
Its value is 4.56.

Which “Log 1/C” value does the source give for CC1(C)N=C(N)N=C(N)N1c1cccc(OCCCCOc2ccccc2)c1 here?
Its value is 5.3.

Which “Log 1/C” value does the source give for Cc1cccc(N2C(N)=NC(N)=NC2(C)C)c1 here?
The value was 4.97.

Which “Log 1/C” value does the source give for CC1(C)N=C(N)N=C(N)N1c1cccc(OCc2ccccc2)c1 here?
Its value is 5.19.

How did the “Log 1/C” value turn out when CCCCOc1cccc(N2C(N)=NC(N)=NC2(C)C)c1 was run?
The value was 5.95.

CN(Cc1cnc2nc(N)nc(N)c2n1)c1ccc(C(=O)N[C@@H](CCC(=O)O)C(=O)O)cc1 [METHOTREXATE] was tested. Which “Log 1/C” value did it give?
The value was 2.9.
